Results published in article PMC4560520 (Drug Design, Development and Therapy, 2015).
Where two headings read alike, the source gives them in different places.

Key:
healthy subjects [1] = conditions: cited from earlier work
[2] = cited from earlier work; for t1/2: mean ± SD
healthy subjects [3] = conditions: febuxostat multiple 80 mg once-daily doses after a high-fat meal; cited from earlier work
healthy subjects [4] = assay: Multiple ascending dose; assay type: in vivo, human
dog = conditions: preclinical studies, no reference given; cited from earlier work
CYP isoenzymes = conditions: incubated with CYP isoenzymes; preclinical, no reference given; cited from earlier work
XO = XO (Homo sapiens, UniProt P47989); assay: PK/PD relationship, Emax model; assay type: in vivo
SUA = conditions: in vivo study; ref data on file at LG Life Sciences; cited from earlier work
[5] = SAD study incl. food effect: pharmacokinetics of LC350189 in plasma and urine; assay type: in vivo, human
healthy subjects [6] = assay: Safety and tolerability evaluation; assay type: in vivo, human
Summary of the method: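 The single-dose part covered 10–600 mg; the multiple-dose part gave 100–800 mg orally once daily for 7 days after an overnight fast, with 8 active subjects per dose group. Adverse events came from a questionnaire or spontaneous reports. Renal toxicity was assessed with a NGAL test.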

XO enzyme = conditions: in vitro; ref data on file at LG Life Sciences; cited from earlier work
healthy subjects [7] = assay: Single ascending dose; assay type: in vivo, human; conditions: for Change in Cmean,24 of serum uric acid from baseline: Day 1, mean (SD), n=8
Summary of the method: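 Healthy volunteers got a single oral dose on day 1, fasted, with placebo on day -1 for baseline and standardized meals. Serial blood was taken on days -1 and 1; aliquots were stored at -70°C. Serum uric acid, xanthine and hypoxanthine were measured by a validated assay. Cmean,24 = noncompartmental AUC0–24/24, as % change from baseline. Urinary Ae = urine volume × concentration.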

liver microsome = conditions: in vitro liver microsome study; preclinical, no reference given; cited from earlier work
rat = conditions: preclinical studies, no reference given; cited from earlier work
[8] = 200 mg, fed (high-fat diet) vs fasting

Sequence of XO (P47989 whole entry): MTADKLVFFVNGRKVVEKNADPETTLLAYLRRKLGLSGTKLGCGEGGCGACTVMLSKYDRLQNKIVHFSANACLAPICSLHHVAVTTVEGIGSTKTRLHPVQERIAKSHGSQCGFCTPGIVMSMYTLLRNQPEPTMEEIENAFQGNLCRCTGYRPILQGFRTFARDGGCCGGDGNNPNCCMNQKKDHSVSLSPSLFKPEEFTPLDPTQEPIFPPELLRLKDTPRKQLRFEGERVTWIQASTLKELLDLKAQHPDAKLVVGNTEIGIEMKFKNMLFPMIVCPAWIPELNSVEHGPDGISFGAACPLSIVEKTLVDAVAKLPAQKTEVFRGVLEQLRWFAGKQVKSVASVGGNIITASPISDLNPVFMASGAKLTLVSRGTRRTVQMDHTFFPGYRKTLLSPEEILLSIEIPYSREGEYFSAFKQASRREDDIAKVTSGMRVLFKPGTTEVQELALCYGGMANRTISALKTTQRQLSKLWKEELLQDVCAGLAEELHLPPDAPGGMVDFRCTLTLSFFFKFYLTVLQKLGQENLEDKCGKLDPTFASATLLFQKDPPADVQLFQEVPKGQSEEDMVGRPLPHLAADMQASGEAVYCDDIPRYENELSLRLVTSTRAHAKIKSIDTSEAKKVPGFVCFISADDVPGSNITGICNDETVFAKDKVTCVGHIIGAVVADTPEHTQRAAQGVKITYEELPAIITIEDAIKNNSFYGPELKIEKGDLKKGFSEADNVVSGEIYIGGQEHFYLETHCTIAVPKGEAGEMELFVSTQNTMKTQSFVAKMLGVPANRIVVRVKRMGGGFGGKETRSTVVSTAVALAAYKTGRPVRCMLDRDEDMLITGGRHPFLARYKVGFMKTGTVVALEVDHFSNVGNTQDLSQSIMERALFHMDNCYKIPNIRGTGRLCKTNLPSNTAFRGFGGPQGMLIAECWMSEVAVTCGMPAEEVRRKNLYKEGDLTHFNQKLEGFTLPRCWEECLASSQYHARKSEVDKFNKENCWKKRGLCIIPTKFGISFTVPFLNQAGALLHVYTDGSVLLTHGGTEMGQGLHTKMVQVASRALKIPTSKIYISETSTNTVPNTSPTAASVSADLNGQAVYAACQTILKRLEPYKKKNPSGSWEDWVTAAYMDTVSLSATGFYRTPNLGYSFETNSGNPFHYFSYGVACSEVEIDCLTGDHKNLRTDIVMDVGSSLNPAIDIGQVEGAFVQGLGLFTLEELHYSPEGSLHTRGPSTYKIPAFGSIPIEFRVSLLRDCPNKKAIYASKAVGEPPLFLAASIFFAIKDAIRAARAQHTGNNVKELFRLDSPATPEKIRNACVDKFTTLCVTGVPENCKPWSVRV

Cc1nc(-c2ccc(OCC(C)C)c(C#N)c2)sc1C(=O)O [Febuxostat, febuxostat]
Maximum percentage decrease from baseline in Cmean,24 (healthy subjects [1]; febuxostat 40 mg dose group): ~ 40%
Maximum percentage decrease from baseline in Cmean,24 (healthy subjects [1]; febuxostat 90 mg dose group): 60%
Inhibition of the enzyme (XO), Emax (healthy subjects [1]; febuxostat): 81.4%
Allergic reaction, subjects (healthy subjects [1]; previous febuxostat multiple-dose study): six out of 118 subjects
t1/2 ([2]; febuxostat 40 mg): 10.3 ± 7.4 h
t1/2 ([2]; febuxostat 70 mg): 12.5 ± 7.7 h
Tmax ([2]; febuxostat): ~ 1 hour
Change by food in the percentage decrease in SUA concentration (healthy subjects [3]): no clinically significant change
Change of AUC by food (healthy subjects [3]): slight decrease
Maximum percentage decrease from baseline in Cmean,24 for SUA (healthy subjects [4]; febuxostat group (80 mg once daily for 7 days)): 58.8%

CC(C)n1cc(C#N)c2cc(-n3cc(C(=O)O)cn3)ccc21 [LC350189]
Dose up to which no significant toxicity was found (dog): 200 mg/kg
Metabolic stability (CYP isoenzymes): metabolically stable
Emax (maximum percentage decrease in Cmean,24 of SUA) (XO; Emax model, day 7, MAD, 95% CI 94.8%–105.4%): 100.1%
Inhibition of XO activity (XO; multiple doses at 100 mg, AUC at steady state close to EAUC50): ~50%
Emax (XO; read-out: Inhibition of XO based on the Emax model): ~100%
Reduction of SUA (SUA): sufficiently reduced SUA
Geometric mean ratio (90% CI) of AUClast with and without food ([5]; 200 mg single dose): 0.973 (0.837–1.131)
Geometric mean ratio (90% CI) of Cmax, fed vs fasting ([5]; 200 mg single dose): 0.624 (0.485–0.802)
Decrease of Cmax by food [5, 8]: 38%
Delay of absorption by food [5, 8]: ~ 2 hours
Time up to which plasma concentrations were detected ([5]; SAD low-dose groups (10 mg, 25 mg, 50 mg), LLOQ 5 ng/mL): up to 48 hours
half-life ([5]; male, human, plasma, oral, t1/2, overall, approximate): ~10 h
Allergic reaction (healthy subjects [6]; SAD and MAD): no allergic reaction
Renal toxicity according to the NGAL test (healthy subjects [6]; SAD and MAD): no signals of renal toxicity
Tolerability (healthy subjects [6]; single and multiple oral administrations, dose range 10–800 mg): well tolerated
Change in Cmean,24 of serum uric acid from baseline (healthy subjects [4]; MAD 800 mg once daily for 7 days, fasted, Day 7, mean (SD), n=6): −91.2%
Amount of uric acid excreted in the urine relative to baseline (healthy subjects [4]; after multiple administrations): one-third to one-tenth of the baseline level
Maximum percentage decrease from baseline in Cmean,24 for SUA (healthy subjects [4]; after multiple administrations of LC350189): 91.2%
Increase of Cmean,24 of xanthine (healthy subjects [4]; after multiple administrations, day 7): three-to eight-fold
Inhibition of XO enzyme activity (XO enzyme): comparable to febuxostat
Change in Cmean,24 of serum uric acid from baseline (healthy subjects [7]; SAD single oral 200 mg, fasting): −22.9%
Change in Cmean,24 of serum uric acid from baseline (healthy subjects [7]; SAD single oral 600 mg, fasted): −31.7%
Increase of Cmean,24 of xanthine (healthy subjects [7]; after a single dose): two- to seven-fold
Metabolic stability (liver microsome): metabolically stable
Dose up to which no significant toxicity was found (rat): 12.5 mg/kg
